Results on one compound are retold here after ChEMBL document CHEMBL1140923, “Discovery of imidazo[1,2-b]thiazole derivatives as novel SIRT1 activators” (J Med Chem, 2009).

Data set [1] deals with T1, Muscarinic acetylcholine receptor M1 (Homo sapiens, UniProt P11229).
T1 sequence (P11229 whole entry): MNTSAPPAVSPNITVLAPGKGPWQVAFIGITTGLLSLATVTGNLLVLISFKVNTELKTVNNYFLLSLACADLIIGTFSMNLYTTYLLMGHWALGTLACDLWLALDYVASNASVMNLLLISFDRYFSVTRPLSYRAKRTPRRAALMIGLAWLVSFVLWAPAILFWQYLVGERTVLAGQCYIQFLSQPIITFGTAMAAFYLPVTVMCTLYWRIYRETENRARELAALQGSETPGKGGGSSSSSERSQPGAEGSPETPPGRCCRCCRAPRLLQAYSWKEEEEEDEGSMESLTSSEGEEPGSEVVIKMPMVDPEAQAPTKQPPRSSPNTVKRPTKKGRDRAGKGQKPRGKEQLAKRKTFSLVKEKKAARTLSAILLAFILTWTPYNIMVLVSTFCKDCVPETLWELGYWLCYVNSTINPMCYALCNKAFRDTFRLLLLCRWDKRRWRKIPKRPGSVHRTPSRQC
Kind of data set: Inhibition of muscarinic M1 receptor.

Data set [2] relates to Salmonella typhimurium. Nature of the data set: Mutagenic activity in Salmonella Typhimurium TA100 in absence of S9 activation. In kind it is toxicity, organism-based. The conditions noted are these: salmonella enterica subsp. enterica serovar typhimurium.
For data set [3], the system named is Mus musculus. Nature of the data set: Antidiabetic activity in diet-induced obesity C57BL/6 mouse model assessed as reduction of fed blood glucose level at 100 mg/kg, po daily once for 1 week after 10 weeks. It is filed as functional. Set-up: scale not given: the % may be the effect or the level left. The procedure, abridged: (§1)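 Male C57BL/6 mice were fed a 60%-fat diet from 9 weeks of age until about 40 g, in groups of 6-10. They were dosed by oral gavage once daily in 2% HPMC + 0.2% DOSS, with 29 at 100 mg/kg and rosiglitazone at 5 mg/kg, alongside vehicle groups on lean and high-fat diet. Fed glucose was read at weeks 2, 4, 6, 8 and 10. Clinical chemistry and hematology were also measured. Analysis by ANOVA.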

Data set [4] in a line: AUC in C57BL/6 mouse at 100 mg/kg, po or 10 mg/kg, iv. In kind it is ADME, organism-based. Particulars: plasma. The procedure, abridged: (§2)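 Male C57BL/6 mice (18-22 g; 3 per dose group per time point), given 100 mg/kg po as the hydrochloride salt in 2% HPMC + 0.2% DOSS, or 10 mg/kg iv by tail vein in 10% ethanol/40% polyethylene glycol/50% H2O. Plasma was taken at 5, 30, 120 and 360 min after dosing and drug levels were measured.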

For data set [5], the system named is Mus musculus. Kind of data set: Liver toxicity in diet-induced obesity C57BL/6 mouse model at 100 mg/kg, po daily once after 10 weeks. In kind it is organism-based. On the set-up: dose 100 mg/kg, route oral. Particulars: in vivo, 1680 h. The procedure, abridged:
as §1

Data set [6] deals with Mus musculus. Kind of data set: Toxicity in diet-induced obesity C57BL/6 mouse model assessed as red blood count at 100 mg/kg, po daily once for 10 weeks. It is filed as organism-based. Set-up: dose 100 mg/kg, route oral. The conditions noted are these: in vivo, 1680 h. The procedure, abridged: as §1
Data set [7] deals with Salmonella typhimurium. Kind of data set: Mutagenic activity in Salmonella Typhimurium TA100 in presence of S9 activation. It is filed as toxicity, organism-based. Particulars: salmonella enterica subsp. enterica serovar typhimurium.
Data set [8] has as its system Mus musculus. Kind of data set: Toxicity in diet-induced obesity C57BL/6 mouse model assessed as white blood count at 100 mg/kg, po daily once for 10 weeks. In kind it is organism-based. On the set-up: dose 100 mg/kg, route oral. Particulars: in vivo, 1680 h. The procedure, abridged:
as §1

Data set [9] in a line: Terminal half life in C57BL/6 mouse at 100 mg/kg, po or 10 mg/kg, iv. In kind it is ADME, organism-based. The conditions noted are these: in vivo, read-out: beta t1/2 (converted). The procedure, abridged:
as §2

In data set [10] the test system is Mus musculus. Kind of data set: Antidiabetic activity in ob/ob mouse model assessed as reduction of fasting blood glucose level at 100 mg/kg, po daily once after 1 week relative to control. In kind it is functional, organism-based. On the set-up: dose 100 mg/kg. The procedure, abridged: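 ob/ob mice received at 6 weeks of age were kept on a 60%-fat diet from at least 1 week before the study. They were sorted by body weight and glucose, then gavaged once daily with 100 mg/kg or vehicle (2% HPMC + 0.2% DOSS). Fasting blood glucose was measured. Analysis by one-way ANOVA with Dunnett's test.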

Data set [11] can be described thus: Cmax in C57BL/6 mouse at 100 mg/kg, po or 10 mg/kg, iv. It is filed as ADME, organism-based. The conditions noted are these: in vivo. The procedure, abridged: as §2
In data set [12] the test system is Mus musculus. Nature of the data set: Toxicity in diet-induced obesity C57BL/6 mouse model assessed as hemoglobin at 100 mg/kg, po daily once for 10 weeks. In kind it is organism-based. Set-up: dose 100 mg/kg, route oral. Particulars: in vivo, 1680 h. The procedure, abridged: as §1
In data set [13] the target is Voltage-gated inwardly rectifying potassium channel KCNH2 (Homo sapiens, UniProt Q12809). Nature of the data set: Inhibition of human ERG by patch clamp method. The procedure, abridged: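 hERG was measured by patch clamp.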
Sequence of Voltage-gated inwardly rectifying potassium channel KCNH2 (Q12809 whole entry): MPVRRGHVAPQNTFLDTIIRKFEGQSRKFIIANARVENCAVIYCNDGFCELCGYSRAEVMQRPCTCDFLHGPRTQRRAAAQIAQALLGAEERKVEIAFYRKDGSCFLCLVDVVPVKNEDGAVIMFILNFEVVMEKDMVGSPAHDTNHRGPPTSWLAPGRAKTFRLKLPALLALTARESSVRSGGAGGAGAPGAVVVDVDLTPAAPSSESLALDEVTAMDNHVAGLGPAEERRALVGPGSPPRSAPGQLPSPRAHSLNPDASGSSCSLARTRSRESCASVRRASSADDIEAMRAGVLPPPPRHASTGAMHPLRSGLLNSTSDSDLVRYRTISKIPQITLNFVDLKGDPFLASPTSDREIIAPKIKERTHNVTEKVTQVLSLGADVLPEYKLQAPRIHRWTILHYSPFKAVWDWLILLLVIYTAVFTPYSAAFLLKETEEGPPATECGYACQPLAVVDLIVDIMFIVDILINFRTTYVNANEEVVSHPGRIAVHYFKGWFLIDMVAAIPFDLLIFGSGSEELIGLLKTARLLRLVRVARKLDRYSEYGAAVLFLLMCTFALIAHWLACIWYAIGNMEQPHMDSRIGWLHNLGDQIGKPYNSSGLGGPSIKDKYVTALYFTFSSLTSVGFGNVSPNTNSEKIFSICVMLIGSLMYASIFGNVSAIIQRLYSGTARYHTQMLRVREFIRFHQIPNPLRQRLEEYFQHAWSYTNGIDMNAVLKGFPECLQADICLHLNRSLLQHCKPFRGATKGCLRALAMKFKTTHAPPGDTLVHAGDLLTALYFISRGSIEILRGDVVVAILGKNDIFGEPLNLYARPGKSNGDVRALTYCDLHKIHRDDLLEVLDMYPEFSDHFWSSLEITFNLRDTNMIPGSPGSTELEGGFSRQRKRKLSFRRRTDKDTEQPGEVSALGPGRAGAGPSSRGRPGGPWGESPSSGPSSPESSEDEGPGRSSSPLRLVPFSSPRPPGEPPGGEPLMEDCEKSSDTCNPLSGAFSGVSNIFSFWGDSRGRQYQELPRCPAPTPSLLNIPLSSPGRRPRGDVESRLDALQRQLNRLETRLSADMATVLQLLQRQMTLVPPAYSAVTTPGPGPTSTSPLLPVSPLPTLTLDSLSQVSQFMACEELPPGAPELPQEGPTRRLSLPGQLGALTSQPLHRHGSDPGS
Data set [14] deals with Mus musculus. Nature of the data set: Antidiabetic activity in diet-induced obesity C57BL/6 mouse model assessed as reduction of fed blood glucose level at 100 mg/kg, po daily once relative to control.
A further data set addresses Cytochrome P450 2D6 (Homo sapiens, UniProt P10635). Kind of data set: Inhibition of CYP2D6 at 25 uM. In kind it is ADME. The procedure, abridged: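 Inhibition of CYP isozymes was tested up to a highest concentration of 25 µM.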
Data set [15] concerns Mus musculus. Kind of data set: Toxicity in diet-induced obesity C57BL/6 mouse model assessed as hematocrit at 100 mg/kg, po daily once for 10 weeks. In kind it is organism-based. On the set-up: dose 100 mg/kg, route oral. Particulars: in vivo, 1680 h. The procedure, abridged: as §1
The test system of data set [16] is Rattus norvegicus. Nature of the data set: Antidiabetic activity in genetic Zucker fa/fa rat model assessed as reduction of glucose production at 100 mg/kg, po daily once after 3 weeks by pyruvate tolerance test. In kind it is functional, organism-based. Set-up: dose 100 mg/kg. The procedure, abridged: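 Male Zucker fa/fa rats, housed singly, were gavaged daily from 7 weeks of age with 100 mg/kg or vehicle (2% HPMC + 0.2% DOSS), 5 per group. Fed tail-vein glucose was taken on day 22. Also on day 22, after an overnight fast, sodium pyruvate 1 g/kg was given ip and glucose was read at 0-90 min.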

Data set [17] in a line: Oral bioavailability in Sprague-Dawley rat at 100 mg/kg. It is filed as ADME, organism-based. Particulars: in vivo. The procedure, abridged: (§3)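 Male Sprague-Dawley rats (250 g, 3 per dose group) received 100 mg/kg by oral gavage in 2% HPMC + 0.2% DOSS, or 10 mg/kg iv by tail vein in 10% ethanol/40% PEG/50% H2O. Blood was drawn at 0.033-24 h postdose for drug levels.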

Data set [18] relates to Salmonella typhimurium. Nature of the data set: Mutagenic activity in Salmonella Typhimurium TA98 in absence of S9 activation. In kind it is toxicity, organism-based. Particulars: salmonella enterica subsp. enterica serovar typhimurium.
Data set [19] is described as follows: AUC in Sprague-Dawley rat at 100 mg/kg, po or 10 mg/kg, iv. In kind it is ADME, organism-based. The conditions noted are these: plasma. The procedure, abridged: as §3
For data set [20], the system named is Rattus norvegicus. Nature of the data set: Antidiabetic activity in genetic Zucker fa/fa rat model assessed as increase in glucose disposal rate at 100 mg/kg, po daily once after 4 weeks by hyperinsulinemic-euglycemic clamp. It is filed as functional. The procedure, abridged: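 Zucker fa/fa rats, cannulated 5 days beforehand and fasted 8 h, underwent the clamp after 4 weeks of dosing. [3-3H]glucose tracer was primed and infused, then insulin 25 (mU/kg)/min was started. Variable 50% dextrose held blood glucose at 100 mg/dL over 120 min, with tracer specific activity sampled at 110 and 120 min.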

The nature of data set [21]: Inhibition of sodium channel site 2.

The source made the active and inactive calls. The rule behind the calls is not given here.

Sequence of Cytochrome P450 2D6 (P10635 whole entry): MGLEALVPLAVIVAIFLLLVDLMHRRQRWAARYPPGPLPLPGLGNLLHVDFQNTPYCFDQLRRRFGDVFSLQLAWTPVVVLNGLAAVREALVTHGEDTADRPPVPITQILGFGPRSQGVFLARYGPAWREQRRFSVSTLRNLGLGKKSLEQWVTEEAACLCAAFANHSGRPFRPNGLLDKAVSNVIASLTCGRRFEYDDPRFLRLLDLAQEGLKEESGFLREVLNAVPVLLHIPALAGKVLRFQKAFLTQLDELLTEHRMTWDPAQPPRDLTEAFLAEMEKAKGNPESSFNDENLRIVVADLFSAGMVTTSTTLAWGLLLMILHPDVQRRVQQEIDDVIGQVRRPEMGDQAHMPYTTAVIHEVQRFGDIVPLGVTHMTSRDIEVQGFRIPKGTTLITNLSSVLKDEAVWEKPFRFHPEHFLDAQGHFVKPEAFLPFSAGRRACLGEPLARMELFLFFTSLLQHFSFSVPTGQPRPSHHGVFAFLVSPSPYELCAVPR

Turning to `O=C(Nc1ccccc1-c1cn2c(CN3CCNCC3)csc2n1)c1cnc2ccccc2n1`, the IC50 in data set [1] is 8.02 µM; in [13], greater than 10 µM; in data set [21] it was 3.37 µM. For the same compound, the Activity entry with Salmonella typhimurium [2] is reported as “Non-toxic”; in the data set on Mus musculus [3], 15%; in the data set with Mus musculus [5], “Non-toxic”; in the data set on Mus musculus [6], “Active”; with Salmonella typhimurium [7], “Non-toxic”; with Mus musculus [8], “Active”. The Activity entry in the data set with Mus musculus [12] was “Active”; at Cytochrome P450 2D6, “Not Active”; in the data set on Mus musculus [15], “Active”; in the data set with Salmonella typhimurium [18], “Non-toxic”; in the data set with Rattus norvegicus [20], 20%. The exposure (AUC) in data set [4] came out at 7900 ng·h/mL; in [19] it was 3700 ng·h/mL. Besides, the half-life in data set [9] was 5 h. Moreover, the result in the data set with Mus musculus [10], in the data set with Mus musculus [14] and in the data set with Rattus norvegicus [16] was Active. In data set [11], the maximum concentration (Cmax) was determined as 1000 nM. Moreover, in [17], the bioavailability was found to be 25%.

The term IC50 denotes the concentration at which inhibition is half-maximal. By AUC is commonly meant the area under the concentration-time curve, a measure of exposure. As a reminder, the Cmax is the peak of the concentration-time curve. As usually defined, the bioavailability is dose-corrected exposure relative to a reference, in per cent.
